Measured values reported in ChEMBL document CHEMBL1143060, “Synthesis and pharmacological investigation of novel 4-benzyl-1-substituted-4H-[1,2,4]triazolo[4,3-a]quinazolin-5-ones as new class of H1-antihistaminic agents” (2007).

How the values were obtained:
Assay type in all cases: functional
Cavia porcellus = assay: Antihistaminic activity in Dunkin-Hartley guinea pig assessed as protection against histamine-induced bronchospasm at 10 mg/kg, po
Method in brief: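 Male Dunkin Hartley guinea pigs (250–300 g), fasted 12 h, six per group, dosed orally at 10 mg/kg in 1% CMC. They were then challenged in a closed transparent cage with nebulized histamine aerosol (0.2% aqueous histamine acid chloride, 3 ml). Preconvulsion onset time was recorded, and animals stable >6 min counted as protected. Mean preconvulsion time versus control was expressed as percent protection.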

Mus musculus [1] = assay: Sedative-hypnotic activity in Swiss Albino mouse assessed as reduction of locomotor activity at 5 mg/kg, po after 3 hrs; set-up: scale not given: the % may be the effect or the level left
Method in brief: (§1)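 Locomotor activity was scored at 1, 2 and 3 h after dosing, and percent reduction in locomotor activity was calculated. Significance versus control was tested by Student's t test. Animals were housed at 45–55% relative humidity on a 12 h light/dark cycle, fed standard feed, and acclimatized for one week before use.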

Mus musculus [2] = assay: Sedative-hypnotic activity in Swiss Albino mouse assessed as reduction of locomotor activity at 5 mg/kg, po after 2 hrs; set-up: scale not given: the % may be the effect or the level left; method in brief: as §1
Mus musculus [3] = assay: Sedative-hypnotic activity in Swiss Albino mouse assessed as reduction of locomotor activity at 5 mg/kg, po after 1 hrs; set-up: scale not given: the % may be the effect or the level left; method in brief: as §1

SMILES	Activity (Cavia porcellus)	Activity (Mus musculus [1])	Activity (Mus musculus [2])	Activity (Mus musculus [3])
Cc1nnc2n(Cc3ccccc3)c(=O)c3ccccc3n12	76.08%	6%	11%	6%
CCCc1nnc2n(Cc3ccccc3)c(=O)c3ccccc3n12	73.87%	11%	15%	9%
O=c1c2ccccc2n2c(CN3CCNCC3)nnc2n1Cc1ccccc1	74.44%	8%	14%	6%
O=c1c2ccccc2n2c(CCl)nnc2n1Cc1ccccc1	72.96%	4%	7%	5%
CN(C)CC[C@@H](c1ccccc1)c1ccccn1.O=C(O)/C=C\C(=O)O [PHENIRAMINE MALEATE]	71%	22%	32%	37%
O=c1c2ccccc2n2cnnc2n1Cc1ccccc1	73.99%	4%	9%	6%
O=c1c2ccccc2n2c(CN3CCOCC3)nnc2n1Cc1ccccc1	74.1%	6%	13%	7%
CCc1nnc2n(Cc3ccccc3)c(=O)c3ccccc3n12	74.39%	9%	12%	7%
O=c1c2ccccc2n2c(CN3CCCC3)nnc2n1Cc1ccccc1	73.69%	8%	12%	8%
O=c1c2ccccc2n2c(CN3CCCCC3)nnc2n1Cc1ccccc1	73.93%	8%	15%	9%
CN1CCN(Cc2nnc3n(Cc4ccccc4)c(=O)c4ccccc4n23)CC1	74.83%	7%	17%	8%
